Values after ≈ are worked out from the molar mass of the structure shown. Active and inactive are the calls of the source. The calls are words filed in the database; no cut-off is given here.
What was measured:
[1] = Half life in C57BL/6J mouse at 10 mg/kg, po; type: ADME, organism-based; conditions: in vivo
Procedure, shortened: (§1)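 Oral dosing at 10 mg/Kg in C57BL/6J mice. Vehicle is DMAC (10%), CrEL (10%), PEG300 (10%) in water, pH ~9, or, for one compound, DMSO (10%), CrEL (10%), PEG300 (10%) in water, pH ~7.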

[2] = biological target: Adenosine receptor A2a (Homo sapiens) (UniProt P29274); experiment: Displacement of [3H]-ZM241385 from human adenosine A2A receptor expressed in HEK293 cell membranes at 0.1 uM after 90 mins relative to control
Procedure, shortened: (§2)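 Membranes from HEK-293 cells stably transfected with human A1, A2A or A3 receptor, pretreated with 1 U/ml ADA. Membranes are incubated 90 min at room temperature with gentle agitation. Tracer and buffer per receptor: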

HepG2 = experiment: Cytotoxicity against human HepG2 cells; type: cell-based
[3] = AUC (0 to t) in C57BL/6J mouse at 10 mg/kg, po; type: ADME, organism-based; conditions: in vivo; procedure, shortened: as §1
Mus musculus [4] = experiment: Antiinflammatory activity in […] allergic asthma mouse model assessed as inhibition of airway hyper-responsiveness at 3 mg/kg administered ip bid; type: functional, organism-based
[5] = Aqueous solubility of the compound at pH 7.4; type: physicochemical
Procedure, shortened: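 Aqueous solubility measured at pH 7.4.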

Liver [6] = experiment: Metabolic stability in rat liver microsomes; type: ADME, microsome
[7] = biological target: T1, Adenosine receptor A3 (Homo sapiens) (UniProt P0DMS8); experiment: Displacement of [3H]-HEMADO from human adenosine A3 receptor expressed in HEK293 cell membranes at 1 uM after 90 mins relative to control; procedure, shortened: as §2
T1 sequence (whole entry): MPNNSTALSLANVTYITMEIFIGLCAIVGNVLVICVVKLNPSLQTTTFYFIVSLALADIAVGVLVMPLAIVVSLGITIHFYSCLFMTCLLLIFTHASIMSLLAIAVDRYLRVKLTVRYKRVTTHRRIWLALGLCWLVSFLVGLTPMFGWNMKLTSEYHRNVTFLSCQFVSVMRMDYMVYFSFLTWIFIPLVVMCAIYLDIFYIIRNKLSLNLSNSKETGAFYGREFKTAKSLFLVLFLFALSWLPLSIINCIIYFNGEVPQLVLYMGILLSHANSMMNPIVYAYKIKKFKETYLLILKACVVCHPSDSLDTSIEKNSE

Liver [8] = experiment: Metabolic stability in mouse liver microsomes; type: ADME, microsome
MDCK = experiment: Cytotoxicity against MDCK cells; type: cell-based; conditions: Canis lupus familiaris
[9] = biological target: Voltage-gated inwardly rectifying potassium channel KCNH2 (Homo sapiens, UniProt Q12809); experiment: Inhibition of human ERG
[10] = Oral bioavailability in C57BL/6J mouse at 10 mg/kg; type: ADME, organism-based; conditions: in vivo; procedure, shortened: as §1
[11] = biological target: T2, Adenosine receptor A1 (Homo sapiens) (UniProt P30542); experiment: Displacement of [3H]-DPCPX from human adenosine A1 receptor expressed in HEK293 cell membranes at 0.1 uM after 90 mins relative to control; procedure, shortened: as §2
T2 sequence (whole entry): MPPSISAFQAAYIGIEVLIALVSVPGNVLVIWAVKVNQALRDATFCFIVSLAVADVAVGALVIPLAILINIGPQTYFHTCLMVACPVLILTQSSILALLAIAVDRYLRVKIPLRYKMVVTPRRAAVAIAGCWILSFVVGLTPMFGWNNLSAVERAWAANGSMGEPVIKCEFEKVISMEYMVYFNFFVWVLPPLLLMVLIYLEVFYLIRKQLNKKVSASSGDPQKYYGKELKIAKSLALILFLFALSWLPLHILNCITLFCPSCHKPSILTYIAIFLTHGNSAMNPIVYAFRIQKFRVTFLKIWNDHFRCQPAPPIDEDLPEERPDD

Adenosine receptor A2b [12] = biological target: T3, Adenosine receptor A2b (Homo sapiens, UniProt P29275); experiment: Antagonist activity at human adenosine A2B receptor expressed in mouse NIH/3T3 cells assessed as inhibition of NECA-induced IL-6 release incubated for 15 mins followed by agonist treatment for 15 mins by HTRF assay; type: cell-based
T3 sequence (P29275 whole entry): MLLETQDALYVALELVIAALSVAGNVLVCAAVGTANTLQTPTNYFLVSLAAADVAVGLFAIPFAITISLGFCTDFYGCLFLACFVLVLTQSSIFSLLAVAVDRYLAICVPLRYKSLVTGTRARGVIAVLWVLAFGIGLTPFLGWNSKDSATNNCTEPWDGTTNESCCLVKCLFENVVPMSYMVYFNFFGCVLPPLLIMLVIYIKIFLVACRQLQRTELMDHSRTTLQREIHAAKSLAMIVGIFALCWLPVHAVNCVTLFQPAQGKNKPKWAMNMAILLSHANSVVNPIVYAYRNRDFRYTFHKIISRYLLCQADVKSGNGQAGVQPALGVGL

Mus musculus [13] = experiment: Antiinflammatory activity in ovalbumin-induced allergic asthma mouse model assessed as reduction in total cell count in bronchoalveolar lavage fluid at 3 mg/kg administered ip bid; type: functional, organism-based
Adenosine receptor A2b [14] = biological target: T3, Adenosine receptor A2b; experiment: Antagonist activity at human adenosine A2B receptor expressed in HEK293 cells assessed as inhibition of NECA-induced increase in cAMP accumulation incubated for 15 mins followed by agonist treatment for 15 mins by HTRF assay; type: functional, cell-based
Procedure, shortened: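 HEK-293 cells overexpressing human A2B, 24 h cultures, are pretreated with 1 U/mL ADA for 90 min at 37°C. Cells are harvested and preincubated with increasing compound concentrations for 15 min at room temperature in DMEM with ADA.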

[15] = Cmax in C57BL/6J mouse at 10 mg/kg, po; type: ADME, organism-based; design: dose 10 mg/kg, route oral; conditions: in vivo; procedure, shortened: as §1
Adenosine receptor A2b [16] = biological target: T3, Adenosine receptor A2b; experiment: Displacement of [3H]-MRS-1754 from human adenosine A2B receptor expressed in HEK293 cell membranes after 90 mins; conditions: read-out: Ki
Procedure, shortened: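 Membranes from HEK-293 cells stably expressing human A2B, ADA-treated, incubated with 1.6 nM [3H]-MRS-1754 in 50 mM Tris pH 6.5, 5 mM MgCl2, 1 mM EDTA, 1 U/ml ADA. Incubation 90 min at room temperature. Filtration; nonspecific binding with 100 µM NECA. Eight compound concentrations, each in triplicate; Ki derived by fitting.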

[17] = Inhibition of CYP450 (unknown origin); type: ADME, Homo sapiens
Liver [18] = experiment: Metabolic stability in human liver microsomes; type: ADME, microsome
P-gp = experiment: Substrate activity at P-gp (unknown origin) assessed as ratio of permeability from basolateral to apical side over apical to basolateral side; type: ADME; conditions: human, not told

Adenosine receptor A2a (Homo sapiens), sequence (P29274 whole entry): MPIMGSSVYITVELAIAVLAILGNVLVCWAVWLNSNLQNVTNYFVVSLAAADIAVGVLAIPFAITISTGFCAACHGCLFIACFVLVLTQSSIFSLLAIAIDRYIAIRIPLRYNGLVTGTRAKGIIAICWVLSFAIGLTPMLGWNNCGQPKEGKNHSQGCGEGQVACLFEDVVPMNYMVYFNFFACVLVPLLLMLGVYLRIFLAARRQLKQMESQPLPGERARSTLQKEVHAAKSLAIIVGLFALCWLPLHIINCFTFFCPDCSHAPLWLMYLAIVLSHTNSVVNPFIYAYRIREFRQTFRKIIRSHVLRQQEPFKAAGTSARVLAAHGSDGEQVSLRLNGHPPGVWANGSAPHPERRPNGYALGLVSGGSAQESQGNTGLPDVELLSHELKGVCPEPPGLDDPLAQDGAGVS
Voltage-gated inwardly rectifying potassium channel KCNH2, sequence (Q12809 whole entry): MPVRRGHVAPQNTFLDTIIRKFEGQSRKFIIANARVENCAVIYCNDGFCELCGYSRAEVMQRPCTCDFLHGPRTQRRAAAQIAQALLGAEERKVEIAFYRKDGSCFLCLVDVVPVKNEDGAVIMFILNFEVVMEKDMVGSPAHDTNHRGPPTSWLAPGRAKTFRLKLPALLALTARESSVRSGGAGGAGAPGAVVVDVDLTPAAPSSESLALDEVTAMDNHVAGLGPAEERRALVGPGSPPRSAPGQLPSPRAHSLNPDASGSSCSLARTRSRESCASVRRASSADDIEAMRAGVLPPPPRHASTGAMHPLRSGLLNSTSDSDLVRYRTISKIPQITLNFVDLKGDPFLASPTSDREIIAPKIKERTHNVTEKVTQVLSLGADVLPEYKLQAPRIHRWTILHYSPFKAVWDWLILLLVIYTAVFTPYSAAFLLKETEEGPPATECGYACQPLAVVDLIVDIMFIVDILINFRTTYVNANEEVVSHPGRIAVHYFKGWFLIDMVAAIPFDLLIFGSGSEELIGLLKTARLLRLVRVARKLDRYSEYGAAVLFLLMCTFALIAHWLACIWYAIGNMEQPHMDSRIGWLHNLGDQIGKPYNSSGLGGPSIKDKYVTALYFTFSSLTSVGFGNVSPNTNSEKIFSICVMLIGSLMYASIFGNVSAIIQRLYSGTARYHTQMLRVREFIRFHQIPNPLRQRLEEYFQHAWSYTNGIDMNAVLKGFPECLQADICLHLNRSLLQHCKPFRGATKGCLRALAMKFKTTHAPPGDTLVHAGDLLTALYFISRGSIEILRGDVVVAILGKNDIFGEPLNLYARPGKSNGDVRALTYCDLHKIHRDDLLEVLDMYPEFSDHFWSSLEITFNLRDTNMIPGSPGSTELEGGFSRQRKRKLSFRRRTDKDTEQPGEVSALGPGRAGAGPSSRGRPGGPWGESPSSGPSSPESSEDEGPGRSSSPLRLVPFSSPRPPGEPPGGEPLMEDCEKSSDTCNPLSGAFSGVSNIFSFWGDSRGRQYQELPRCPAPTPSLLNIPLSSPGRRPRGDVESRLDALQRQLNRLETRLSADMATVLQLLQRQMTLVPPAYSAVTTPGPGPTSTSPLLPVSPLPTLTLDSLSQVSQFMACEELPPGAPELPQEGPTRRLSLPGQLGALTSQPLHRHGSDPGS

Row | SMILES | half-life [1] [min] | inhibition [2] [%] | AUC(0-t) [3] [µM·h] | solubility [5] [µM] | Stability (Liver [6]) | inhibition [7] [%] | Stability (Liver [8]) | bioavailability [10] [%] | inhibition [11] [%] | IC50 (Adenosine receptor A2b [12]) [nM] | Ki (Adenosine receptor A2b [14]) [nM] | Cmax [15] [µM] | Ki (Adenosine receptor A2b [16]) [nM] | Stability (Liver [18]) | further results
1 | CCCn1c(=O)c2[nH]c(-c3cnn(CC#Cc4cccc(OC(F)(F)F)c4)c3)nc2n(CC)c1=O | 366 | 37 | 60 | 21 (≈ 10.2 µg/mL) | Stable | 0 | Stable | 76 | 17 | 107 | 8 | 13 | 13 | Stable | IC50 (HepG2): > 100 µM; inhibition (Mus musculus [4]): Active; IC50 (MDCK): > 100 µM; IC50 [9]: > 25 µM; Activity (Mus musculus [13]): Active; IC50 [17]: > 10 µM
2 | CCCn1c(=O)c2[nH]c(-c3cnn(CC#Cc4cccc(C(=O)O)c4)c3)nc2n(CCC)c1=O | 108 | 32 | 2.2 | 529 (≈ 244 µg/mL) | Stable | 0 | Stable | 10 | 20 | 2000 | 1.8 | 1.9 | 5.3 | Stable | efflux ratio (P-gp): 12
3 | CCCn1c(=O)c2[nH]c(-c3cnn(CC#Cc4cccc(OC(F)(F)F)c4)c3)nc2n(CCC)c1=O | 300 | 27 | 67 | < 6 | Stable | 6 | Stable | 42 | 39 | 90 | 8.8 | 6.6 | 3.6 | Stable | –
4 | CCCn1c(=O)c2[nH]c(-c3cnn(CC#Cc4ccccc4C(F)(F)F)c3)nc2n(CCC)c1=O | – | 29 | – | – | – | 25 | – | – | 52 | – | – | – | 29 | – | –
5 | CCCn1c(=O)c2[nH]c(-c3cnn(CC#Cc4ccc(C(=O)OCC)cc4)c3)nc2n(CCC)c1=O | – | 19 | – | – | – | 27 | – | – | 80 | – | – | – | 3.5 | – | –

— ChEMBL document CHEMBL4020725, “Design and synthesis of novel xanthine derivatives as potent and selective A2B adenosine receptor antagonists for the treatment of chronic inflammatory airway diseases” (Eur J Med Chem, 2017)
